Measured values published in ChEMBL document CHEMBL1138477, “8-(4-Methoxyphenyl)pyrazolo[1,5-a]-1,3,5-triazines: selective and centrally active corticotropin-releasing factor receptor-1 (CRF1) antagonists” (J Med Chem, 2009).
pIC50: −log10 of the molar value. Active and inactive are the calls of the source. The rule behind the calls is not given here.

How the values were obtained:
Canis familiaris [1] = assay: Ex vivo displacement of [125I]Tyr0-ovine CRF from CRF1 receptor in dog at 5 mg/kg, po measured in plasma after 10 hrs; format: functional; conditions: Canis lupus familiaris
How it was run: (§1)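 Beagle dogs given 5 mg/kg po (free base), in Labrafil or Tween-80/0.5% methylcellulose 1:99; plasma drawn 2 and 10 h postdose, diluted 10-fold in binding buffer, and tested for inhibition of 125I-Tyr0-ovine-CRF binding to rat receptors; mean ± SD, n = 3.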

[2] = biological target: T1, Corticotropin-releasing factor receptor 2 (Homo sapiens) (UniProt Q13324); assay: Antagonist activity at human cloned CRF2alpha receptor expressed in HEK293 cells; format: functional, cell-based
T1 sequence (whole entry): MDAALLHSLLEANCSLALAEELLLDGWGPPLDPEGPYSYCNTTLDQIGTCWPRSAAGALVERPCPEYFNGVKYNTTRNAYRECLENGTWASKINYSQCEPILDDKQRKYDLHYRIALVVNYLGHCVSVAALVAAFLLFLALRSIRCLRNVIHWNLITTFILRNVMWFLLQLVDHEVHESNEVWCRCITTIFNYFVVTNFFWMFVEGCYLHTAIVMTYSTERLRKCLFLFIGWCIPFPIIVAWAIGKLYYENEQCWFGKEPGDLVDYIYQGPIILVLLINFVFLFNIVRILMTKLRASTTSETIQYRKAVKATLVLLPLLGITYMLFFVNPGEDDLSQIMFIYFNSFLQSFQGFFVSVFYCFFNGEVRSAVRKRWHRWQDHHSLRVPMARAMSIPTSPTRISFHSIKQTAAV

[3] = biological target: T2, Corticotropin-releasing factor-binding protein (Homo sapiens, UniProt P24387); assay: Binding affinity to human recombinant CRF binding protein
T2 sequence (P24387 whole entry): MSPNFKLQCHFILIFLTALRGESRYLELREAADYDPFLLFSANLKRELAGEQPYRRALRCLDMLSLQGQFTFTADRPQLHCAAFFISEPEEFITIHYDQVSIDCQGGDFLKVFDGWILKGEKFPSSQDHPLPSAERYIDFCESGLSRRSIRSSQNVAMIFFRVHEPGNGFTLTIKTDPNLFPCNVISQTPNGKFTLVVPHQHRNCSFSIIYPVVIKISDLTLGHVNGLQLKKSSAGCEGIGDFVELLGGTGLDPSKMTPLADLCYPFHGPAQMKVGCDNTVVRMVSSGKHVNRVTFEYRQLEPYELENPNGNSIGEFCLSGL

[4] = biological target: T3, Corticotropin-releasing factor receptor 1 (Rattus norvegicus) (UniProt P35353); assay: Agonist activity at CRF1 receptor in rat brain homogenates assessed as CRF-stimulted cAMP production; format: functional, tissue-based
T3 sequence (whole entry): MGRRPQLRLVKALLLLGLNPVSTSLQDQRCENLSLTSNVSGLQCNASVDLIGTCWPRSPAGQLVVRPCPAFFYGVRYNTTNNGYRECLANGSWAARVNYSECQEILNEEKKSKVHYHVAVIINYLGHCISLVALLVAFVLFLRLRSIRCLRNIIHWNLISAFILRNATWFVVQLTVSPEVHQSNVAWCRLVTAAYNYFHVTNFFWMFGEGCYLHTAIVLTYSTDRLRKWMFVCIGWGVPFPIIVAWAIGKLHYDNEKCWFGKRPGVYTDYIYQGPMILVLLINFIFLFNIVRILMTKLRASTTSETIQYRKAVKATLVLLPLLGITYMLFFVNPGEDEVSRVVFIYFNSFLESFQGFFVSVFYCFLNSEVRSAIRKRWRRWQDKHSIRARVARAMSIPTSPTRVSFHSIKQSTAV

[5] = biological target: T1, Corticotropin-releasing factor receptor 2 (Homo sapiens); assay: Agonist activity at human cloned CRF2alpha receptor expressed in HEK293 cells; format: functional, cell-based
Canis familiaris [6] = assay: Ex vivo displacement of [125I]Tyr0-ovine CRF from CRF1 receptor in dog at 5 mg/kg, po measured in plasma after 2 hrs; format: functional; conditions: Canis lupus familiaris; how it was run: as §1
D(1A) dopamine receptor = D(1A) dopamine receptor (Homo sapiens, UniProt P21728); assay: Binding affinity to dopamine D1 receptor
Vasopressin V1a receptor = Vasopressin V1a receptor (Homo sapiens, UniProt P37288); assay: Binding affinity to vasopressin V1 receptor
[7] = biological target: T4, Corticotropin-releasing factor receptor 1 (Rattus norvegicus, UniProt P35353); assay: Displacement of [125I]Tyr0-ovine CRF from CRF1 receptor in rat cortical membrane by gamma counting; format: cell membranes
T4 sequence (P35353 whole entry): T3 sequence (whole entry)
How it was run: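 Inhibition of 125I-Tyr0-ovine-CRF binding to rat cortical membranes measured across dilutions of test drug; IC50 derived by iterative curve fitting.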

[8] = biological target: T5, Corticotropin-releasing factor receptor 2 (Homo sapiens, UniProt Q13324); assay: Binding affinity to human CRF2alpha receptor
T5 sequence (Q13324 whole entry): T1 sequence (whole entry)

[9] = biological target: T4, Corticotropin-releasing factor receptor 1; assay: Antagonist activity at CRF1 receptor in rat brain homogenates assessed as inhibition of CRF-stimulted cAMP production; format: functional, tissue-based
How it was run: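 Rat cortical homogenate (0.8 mg original wet weight tissue) incubated 10 min at 37 °C in 100 mM Tris-HCl pH 7.4, 10 mM MgCl2, 0.4 mM EGTA, 0.1% BSA, 1 mM IBMX, creatine phosphate/phosphocreatine kinase, 100 nM ovine-CRF; started with 1 mM ATP/[32P]ATP; [32P]cAMP separated on Dowex and alumina columns, [3H]cAMP recovery marker; n = 3.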

[10] = biological target: T6, Corticotropin-releasing factor receptor 1 (Homo sapiens, UniProt P34998); assay: Binding affinity to CRF1 receptor in human IMR32 cells; format: cell-based, IMR-32
T6 sequence (P34998 whole entry): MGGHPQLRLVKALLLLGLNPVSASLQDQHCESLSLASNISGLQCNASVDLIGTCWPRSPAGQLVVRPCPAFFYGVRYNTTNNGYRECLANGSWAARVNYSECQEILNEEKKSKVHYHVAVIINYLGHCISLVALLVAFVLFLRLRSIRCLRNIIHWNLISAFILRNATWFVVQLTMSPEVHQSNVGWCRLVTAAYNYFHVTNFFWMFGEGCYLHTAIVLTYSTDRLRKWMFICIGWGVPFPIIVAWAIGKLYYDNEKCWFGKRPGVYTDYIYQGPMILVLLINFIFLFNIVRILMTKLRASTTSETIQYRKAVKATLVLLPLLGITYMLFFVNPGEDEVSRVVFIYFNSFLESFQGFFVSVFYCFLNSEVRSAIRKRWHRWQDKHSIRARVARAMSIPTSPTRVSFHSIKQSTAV

[11] = biological target: T7, Alpha-2B adrenergic receptor (Homo sapiens, UniProt P18089); assay: Binding affinity to adrenergic alpha2b receptor
T7 sequence (P18089 whole entry): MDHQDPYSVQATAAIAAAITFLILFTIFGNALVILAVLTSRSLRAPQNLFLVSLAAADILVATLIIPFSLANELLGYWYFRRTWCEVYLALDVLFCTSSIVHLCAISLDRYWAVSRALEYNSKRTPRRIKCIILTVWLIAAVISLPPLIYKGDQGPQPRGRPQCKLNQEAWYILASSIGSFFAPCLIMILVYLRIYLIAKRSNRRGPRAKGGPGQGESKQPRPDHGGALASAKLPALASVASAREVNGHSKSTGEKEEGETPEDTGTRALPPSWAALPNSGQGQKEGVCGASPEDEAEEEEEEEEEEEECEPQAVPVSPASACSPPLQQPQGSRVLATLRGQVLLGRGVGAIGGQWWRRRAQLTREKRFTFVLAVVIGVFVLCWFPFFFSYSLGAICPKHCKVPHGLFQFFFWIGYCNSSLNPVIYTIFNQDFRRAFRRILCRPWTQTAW

Vasopressin V1a receptor, sequence (P37288 whole entry): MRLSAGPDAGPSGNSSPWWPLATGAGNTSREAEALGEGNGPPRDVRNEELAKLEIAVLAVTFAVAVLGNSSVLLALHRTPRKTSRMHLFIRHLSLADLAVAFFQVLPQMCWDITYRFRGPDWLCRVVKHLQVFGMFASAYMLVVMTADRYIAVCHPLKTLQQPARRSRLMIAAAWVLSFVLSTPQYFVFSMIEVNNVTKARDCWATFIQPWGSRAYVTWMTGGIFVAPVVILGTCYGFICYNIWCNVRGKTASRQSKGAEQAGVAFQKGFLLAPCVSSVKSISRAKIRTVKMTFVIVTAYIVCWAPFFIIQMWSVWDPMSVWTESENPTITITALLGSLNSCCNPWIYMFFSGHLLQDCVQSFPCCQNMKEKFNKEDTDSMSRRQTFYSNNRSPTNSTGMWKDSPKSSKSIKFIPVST
D(1A) dopamine receptor, sequence (P21728 whole entry): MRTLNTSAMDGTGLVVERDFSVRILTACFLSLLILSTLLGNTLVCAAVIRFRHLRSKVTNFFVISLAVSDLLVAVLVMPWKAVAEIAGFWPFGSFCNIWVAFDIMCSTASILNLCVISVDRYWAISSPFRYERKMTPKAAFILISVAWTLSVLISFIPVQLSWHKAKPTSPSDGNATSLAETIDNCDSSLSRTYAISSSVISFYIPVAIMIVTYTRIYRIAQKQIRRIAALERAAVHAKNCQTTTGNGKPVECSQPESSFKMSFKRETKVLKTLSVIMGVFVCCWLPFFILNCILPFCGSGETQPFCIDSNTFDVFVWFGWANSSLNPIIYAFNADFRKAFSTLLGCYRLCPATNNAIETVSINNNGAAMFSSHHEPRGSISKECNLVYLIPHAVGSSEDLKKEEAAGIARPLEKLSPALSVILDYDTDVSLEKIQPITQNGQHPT

Activity [2] | pIC50 [3] | Activity [4] | Activity [5] | pIC50 (D(1A) dopamine receptor) | pIC50 (Vasopressin V1a receptor) | pIC50 [7] | pIC50 [8] | pIC50 [9] | pIC50 [10] | pIC50 [11] | SMILES | inhibition in vivo at 5 mg/kg (Canis familiaris [1]) | inhibition in vivo at 5 mg/kg (Canis familiaris [6])
inactive | < 6.00 | inactive | inactive | < 6.00 | < 6.00 | 8.38 | < 6.00 | 7.18 | 8.33 | < 6.00 | COCCN(CCOC)c1nc(C)nc2c(-c3ccc(OC)cc3C)c(C)nn12 | 37% | 75%
inactive | < 6.00 | inactive | inactive | < 6.00 | < 6.00 | 8.70 | < 6.00 | 7.42 | 7.82 | < 6.00 | COCCN(CCOC)c1nc(C)nc2c(-c3cc(C)c(OC)cc3C)c(C)nn12 | 44% | 84%
inactive | < 6.00 | inactive | inactive | < 6.00 | < 6.00 | 9.00 | < 6.00 | 7.44 | 8.92 | < 6.00 | CCC(CC)Nc1nc(C)nc2c(-c3cc(F)c(OC)cc3Cl)c(C)nn12 | 66% | 97%
inactive | < 6.00 | inactive | inactive | < 6.00 | < 6.00 | 8.36 | < 6.00 | 6.96 | 8.47 | < 6.00 | CC[C@@H](C)Nc1nc(C)nc2c(-c3c(C)cc(OC)cc3OC)c(C)nn12 | 83% | 72%
